Published values from different studies.
Each line is one published result; the experiments were not run side by side.
Target: Aurora kinase A (AURKA, Homo sapiens, UniProt O14965)
Sequence (O14965 1-403, as in one of the studies): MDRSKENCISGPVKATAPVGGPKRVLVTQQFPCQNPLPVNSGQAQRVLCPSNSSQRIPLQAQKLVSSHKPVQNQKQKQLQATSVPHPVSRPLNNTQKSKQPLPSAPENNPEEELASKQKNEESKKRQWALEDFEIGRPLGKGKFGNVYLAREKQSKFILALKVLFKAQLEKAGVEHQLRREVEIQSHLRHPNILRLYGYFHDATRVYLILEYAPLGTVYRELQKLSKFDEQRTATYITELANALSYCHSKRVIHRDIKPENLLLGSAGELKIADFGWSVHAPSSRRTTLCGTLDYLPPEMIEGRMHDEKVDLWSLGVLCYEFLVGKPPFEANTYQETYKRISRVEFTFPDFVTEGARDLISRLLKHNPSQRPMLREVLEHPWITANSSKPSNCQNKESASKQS

`C[C@H]1CCN(c2nccc(-c3cnn4ncccc34)n2)C1` has a remaining binding of 91% (binding; 1 µM).
`COc1ccc2cc(OCC3(C(=O)O)CN(C(=O)c4ccc(F)cc4)C3)ccc2c1` gave a remaining binding of 100% (cell-free assay, competition with immobilised ligand; 1 µM).
For `CN(CCCC(F)(F)F)c1nccc(-c2cnn3ncccc23)n1`, the remaining binding was 90% (binding; 1 µM).
The remaining binding of `C[C@@H]1CN(c2ccc3ncc(-c4ccc5[nH]nc(C6CC6)c5c4)n3n2)C[C@H](C)O1` is reported as 87% (binding, competition with immobilised ligand; 50 nM).
`CN(C)c1ncc(F)c(-c2cnn3ncccc23)n1` has a remaining binding of 100% (binding; 1 µM).
`C=CC(=O)N1CCC(C(=O)NCC(=O)N2CCN(c3nc(-c4cnc(N)nc4C(F)F)nc(N4CCOCC4)n3)CC2)CC1` gave a remaining binding of 96% (binding, competition with immobilised ligand; 1 µM).
`Nc1cnc(N2CCc3cc(S(=O)(=O)Nc4c(F)cc(Cl)cc4F)cc(N4CCCC4=O)c32)nc1` gave a remaining binding of 100% (cell-free assay, competition with immobilised ligand; 1 µM).
With `COc1cnc(Nc2cccc(S(N)(=O)=O)c2)nc1N1CCN(c2ccccc2)CC1` the remaining binding was 85% (binding, competition with immobilised ligand; 1 µM).
The remaining binding of `O=c1nc(-c2ccccn2)sc2ccccc12` is reported as 87% (cell-free assay, competition with immobilised ligand; 1 µM).
With `O=C(NCCCN1CCOCC1)c1ccc(Nc2ncc(Cl)c(-c3ccc(Cl)s3)n2)cc1` the remaining binding was 12% (binding, competition with immobilised ligand; 1 µM).
The remaining binding of `FC(F)(F)Oc1cccc(-c2cnc3ccc(-c4ccncc4)nn23)c1` is reported as 91% (cell-free assay, competition with immobilised ligand; 5 µM).
For `O=C(c1ccc(Nc2ncc(Cl)c(-c3cc4ccccc4s3)n2)cc1)N1CCC(N2CCCC2)CC1`, the remaining binding was 9.2% (binding, competition with immobilised ligand; 1 µM).
For `c1cncc(-c2cccc(Nc3nccc(NC4CCCCC4)n3)c2)c1`, the remaining binding was 5.9% (binding, competition with immobilised ligand; 10 µM).
With `Cc1cnn2ncc(-c3ccnc(N(C)C)n3)c2c1` the remaining binding was 99% (binding; 1 µM).
With `N#Cc1ccccc1CSc1nnc2c(n1)[nH]c1ccccc12` the remaining binding was 100% (binding, competition with immobilised ligand; 10 µM).
`O=C(NCc1ncc(C(F)(F)F)cc1Cl)c1ccc2c(c1)C1(CCS(=O)(=O)CC1)[C@@H](C1CC1)N2S(=O)(=O)c1ccc(F)cc1` gave a remaining binding of 81% (cell-free assay, competition with immobilised ligand; 1 µM).
The remaining binding of `N[C@@H]1CCN(c2nccc(-c3cnn4ncccc34)n2)C1` is reported as 100% (binding; 1 µM).
`CCC(=O)N[C@H]1CC[C@@H](C(=O)N(C)c2ccc(-c3nc4ccccc4o3)cc2)C1` has a remaining binding of 43% (cell-free assay, competition with immobilised ligand; 1 µM).
The remaining binding of `O=C(NCC1CCOCC1)c1n[nH]cc1NC(=O)c1c(F)cccc1F` is reported as 87% (binding, competition with immobilised ligand; 1 µM).
With `Cc1c(NC(=O)c2cc(C(N)=O)nc3cc(F)ccc23)c(C(F)(F)F)nn1Cc1ccc(C(C)(C)C)cc1` the remaining binding was 100% (cell-free assay, competition with immobilised ligand; 1 µM).
For `CC1CCCN1c1nccc(-c2cnn3ncccc23)n1` (stereo not shown), the remaining binding was 87% (binding; 1 µM).
`COc1cc(-c2cn(C3CCc4ccccc4N(CC(F)(F)F)C3=O)nn2)ccc1-n1ccc(C)n1` (stereo not shown) gave a remaining binding of 58% (cell-free assay, competition with immobilised ligand; 1 µM).
With `O=C(c1ccc(Nc2ncc(Cl)c(-c3ccc(Cl)s3)n2)cc1)N1CCC(N2CCCC2)CC1` the remaining binding was 1.9% (binding, competition with immobilised ligand; 1 µM).
`CS(=O)(=O)NCC[C@H](NC(=O)c1cncc2c1cnn2-c1ccc(F)cc1)c1ccnc(S(C)(=O)=O)c1` has a remaining binding of 100% (cell-free assay, competition with immobilised ligand; 1 µM).
With `CN(c1nccc(-c2cnn3ncccc23)n1)C1CC1` the remaining binding was 84% (binding; 1 µM).
